Screening data as filed in PubChem BioAssay.
Sampled rows, rich in hits. Any-hit rate of the full collection: about 1.5%.
CXCR6 block: CXCR6 (human) receptor inhibition. inhibition, % at 20 µM. CHO-K1 PathHunter CXCR6 beta-arrestin, luminescence. O00574. 360,000 tested, 0.36% active; in the data active means inhibition above about 34%, passing the limit was not always enough;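 further: antagonist mode with CXCL16 agonist at 10 nM final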
APJ antagonist: blocks the human apelin receptor APJ | 330,000 tested, 0.32% active | P35414 | inhibition, % at 20 µM | CHO-K1 APJ beta-arrestin complementation, luminescence;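 active means inhibition above about 40% at 20 µM, limit read from the data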;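 further: cells challenged with 10 nM apelin-13 agonist together with compound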
EBI2 block: EBI2 (human) antagonism. AID 651636. 360,000 tested, 0.81% active. EBI2 beta-arrestin recruitment, luminescence, 7a,25-OHC stimulated. P32249. inhibition, % at 5 µM; in the data active means inhibition above about 38%;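 further: enzyme fragment complementation signal reports receptor beta-arrestin coupling in cells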
CCR6 antagonist: antagonists of human CCR6 receptor. P51684. AID 493098. inhibition, % at 20 µM. 340,000 tested, 0.49% active. CHO-K1 CCR6 PathHunter beta-arrestin, luminescence, CCL20-stimulated;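 active means compounds whose inhibition of the agonist-driven luminescence signal at 20 µM reaches about 50%, limit read from the data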;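 further: cells stimulated with CCL20 at 14 nM final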
Target sequence (P51684 whole entry, looked up): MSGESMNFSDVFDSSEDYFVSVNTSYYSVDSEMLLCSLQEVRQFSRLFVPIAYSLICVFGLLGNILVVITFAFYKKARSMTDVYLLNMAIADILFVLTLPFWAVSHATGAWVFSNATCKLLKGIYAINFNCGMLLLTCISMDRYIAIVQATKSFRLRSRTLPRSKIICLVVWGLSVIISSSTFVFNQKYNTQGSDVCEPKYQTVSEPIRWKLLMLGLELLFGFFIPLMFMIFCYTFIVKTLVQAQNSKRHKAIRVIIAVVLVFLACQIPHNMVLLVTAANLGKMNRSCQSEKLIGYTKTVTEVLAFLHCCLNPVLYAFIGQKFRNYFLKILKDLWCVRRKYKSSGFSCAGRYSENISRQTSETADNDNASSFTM
APJ ag: activates the human apelin receptor APJ | activation, % at 20 µM | P35414 | CHO-K1 APJ PathHunter beta-arrestin, luminescence; 0% DMSO wells, 100% apelin | 330,000 tested, 0.11% active;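 active means activation more than six SD over the plate average, tested at 20 µM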
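Material: CHO-K1 APJ beta-arrestin complementation cell line; Input: cell density 1000 per well; Incubation: compound stimulation 90 min at 25 °C, detection 60 min; Signal: luminescence from split beta-galactosidase complementation, Galacton Star/Emerald II substrate; Controls: DMSO-only wells as negative, 10 nM Apelin-13 as positive control.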
EBI2 conf: EBI2 (human) antagonism, single concentration confirmation. shares compounds with EBI2 block. EBI2 beta-arrestin luminescence, 7a,25-OHC antagonism. inhibition, % at 5 µM. 2,400 tested, 29% active;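 active means inhibition of at least 50%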
EBI2 agonist: EBI2 agonism counter-screen; shares compounds with EBI2 block; EBI2-expressing cells, agonist mode, luminescence, 60 min; 0% vehicle, 100% 7α,25-dihydroxycholesterol control; activation, % at 5 µM; 2,400 tested, under 10 active; AID 652000;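 active means activation of at least 50%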
bGal cs: beta-galactosidase inhibition counter-screen. inhibition, % at 5 µM. AID 652176. shares compounds with EBI2 block. purified beta-galactosidase, luminescent Galacton Star, 15 min. 2,400 tested, 1% active;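 active means replicate-average signal at least 3 plate SD below neutral wells, shown as high inhibition, flagging enzyme-inhibiting false positives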;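 further: higher means stronger loss of beta-gal luminescence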
Of the large screens only hits and unclear results are named; the others gave an inactive call (follow-up assays come after a bar, where shown).

CCCC(=O)N1CCCC1(C)C(=O)Nc1ccc(OC(F)F)cc1 (stereo not given)	none (no result: APJ antagonist, CCR6 antagonist, APJ ag)
Cc1cccc(C)c1NC(=O)C(c1ccccc1OC(F)(F)F)N1CCN(c2ccc(F)cc2)CC1 (stereo not given)	none (no result: APJ antagonist, CCR6 antagonist, APJ ag)
CCc1ccc2c(c1)/C(=N/N(C)C(=S)NC)C(=O)N2	none
O=C(/C=C/c1cccs1)N1CCOCC1	none
C[C@@H]1CN([C@H](C)CO)S(=O)(=O)c2ccc(C#Cc3ccccc3F)cc2O[C@@H]1CN(C)C(=O)Cc1ccccc1	EBI2 block 72 (no result: APJ antagonist, CCR6 antagonist, APJ ag) | EBI2 conf 79 | EBI2 agonist inactive | bGal cs inactive
C=CCNc1nnnc2c1sc1nc(N3CCOCC3)c3c(c12)CCCC3	EBI2 block 52 | EBI2 conf inactive | EBI2 agonist inactive | bGal cs inactive
O=C(Nc1ccccc1N1CCCCC1)C1CCN(C(=O)c2ccc(Cl)cc2)CC1	EBI2 block 58 | EBI2 conf inactive | EBI2 agonist inactive | bGal cs inactive
CC(C)CNc1nnnc2c1sc1nc(N3CCOCC3)c3c(c12)CC(C)(C)SC3	none
O=C(NCc1ccccn1)[C@@H]1CCCN1C(=O)[C@@H]1CCCN1C(=O)c1cccc(Cl)c1	none (no result: APJ antagonist, CCR6 antagonist, APJ ag)
CCCS(=O)(=O)N1CCN(C(=O)COc2ccc(OC)cc2)CC1	EBI2 block 62 | EBI2 conf inactive | EBI2 agonist inactive | bGal cs inactive
Cc1ccc(S(=O)(=O)N2CCN(C(=O)COc3ccc(Br)cc3)CC2)cc1	EBI2 block 93.6 | EBI2 conf 72.5 | EBI2 agonist inactive | bGal cs inactive
Cc1ccc(CCNC(=O)C23CN(Cc4ccccc4)CC2C(c2cccc([N+](=O)[O-])c2)=NO3)cc1 (stereo not given)	EBI2 block 63 | EBI2 conf inactive | EBI2 agonist inactive | bGal cs inactive
CCN(CC)S(=O)(=O)c1ccc2c(c1)nc(SCC(=O)N1CCCCCC1)n2-c1ccc(OC)cc1	EBI2 block 47.1 | EBI2 conf 56.4 | EBI2 agonist inactive | bGal cs inactive
Cc1cc(/C=C(\C#N)C(=O)NCCc2c[nH]c3ccccc23)c(C)n1C	none
CC(C)C[C@H](NC(=O)c1nc[nH]c1C(=O)N1CCN(C(=O)OC(C)(C)C)CC1)C(=O)OCc1ccccc1	none
O=C(CSc1nnc(CNC(=O)c2ccccc2F)o1)NC1CCCC1	none
CNC[C@H]1OCCCC[C@H](C)Oc2ccc(NC(=O)CCCN(C)C)cc2C(=O)N([C@H](C)CO)C[C@@H]1C	none (no result: APJ antagonist, CCR6 antagonist, APJ ag)
CCCCOC(=O)c1ccc(NC(=O)CSC2=Nc3ccccc3C3CC=NN23)cc1 (stereo not given)	EBI2 block 59 | EBI2 conf inactive | EBI2 agonist inactive | bGal cs inactive
Cc1cc(C)cc(NC(=O)Nc2ccc3c(c2)N(C)C(=O)CS3)c1	EBI2 block 38 | EBI2 conf inactive | EBI2 agonist inactive | bGal cs inactive
COc1ccc(OCCNC(=O)c2ccc3nc(C)c(N(C)Cc4ccc(NC(C)=O)cc4)n3c2)cc1	EBI2 block 55 (no result: APJ antagonist, CCR6 antagonist, APJ ag) | EBI2 conf inactive | EBI2 agonist inactive | bGal cs inactive
Cc1c(C(=O)N2CCC(N3CCSCC3)CC2)oc2c(F)cccc12	EBI2 block 47 | EBI2 conf inactive | EBI2 agonist inactive | bGal cs inactive
CCOc1ccc(C=NNc2ccc(S(=O)(=O)Nc3ccccc3C(=O)O)cc2[N+](=O)[O-])cc1	none (no result: CCR6 antagonist)
COc1ccc(-c2cn(Cc3cccc(OC)c3)nn2)cc1	EBI2 block 43.2 | EBI2 conf inactive | EBI2 agonist inactive | bGal cs inactive
COc1cccc(OCC(O)CN2CCC(CN3C(=O)c4cccc5cccc(c45)C3=O)CC2)c1 (stereo not given)	none
Cc1cccc(C)c1-n1nnnc1C1c2ccccc2C(=O)N1C1CC1 (stereo not given)	none (no result: APJ antagonist, CCR6 antagonist, APJ ag)
C=CCOc1ccc(/C=C/C(=O)N2CCCN(S(=O)(=O)c3c(C)noc3C)CC2)cc1	EBI2 block 62.8 | EBI2 conf inactive | EBI2 agonist inactive | bGal cs inactive
O=C(NNc1ccc(C2CCCCC2)cc1)C(O)(c1ccccc1)c1cccs1 (stereo not given)	EBI2 block 41 | EBI2 conf inactive | EBI2 agonist inactive | bGal cs inactive
CC(C)Nc1ncnc2c1ncn2[C@H]1CN(Cc2ccc(F)cc2)C[C@@H](CO)O1	EBI2 block 47 (no result: APJ antagonist, CCR6 antagonist, APJ ag) | EBI2 conf 50 | EBI2 agonist inactive | bGal cs inactive
COc1cc(C2OC(=O)C3C(c4ccc(OC(C)=O)c(OC)c4)OC(=O)C23)ccc1OC(C)=O (stereo not given)	EBI2 block 61.9 | EBI2 conf inactive | EBI2 agonist inactive | bGal cs inactive
CC#Cc1cc2c(cc1O)CCC1C2CCC2(C)C(O)CCC12 (stereo not given)	none (no result: APJ antagonist, APJ ag)
CCc1nc2ccc(C(=O)NCCOc3ccc(OC)cc3)cn2c1N(C)C(=O)COc1ccccc1	EBI2 block 53 (no result: APJ antagonist, CCR6 antagonist, APJ ag) | EBI2 conf inactive | EBI2 agonist inactive | bGal cs inactive
Cn1nc(Oc2ncc(C(F)(F)F)cc2Cl)cc1C(F)(F)F	EBI2 block 66 | EBI2 conf inactive | EBI2 agonist inactive | bGal cs inactive
COCCC(=O)N1CCC(Oc2ccc(C(=O)NCCC3=CCCCC3)cc2)CC1	none
C/C=C/c1cccc(-c2nc(C(=O)N3CCN(C)CC3)cc3c2[C@@H](CCO)N(C(=O)NC(C)C)C3)c1	none (no result: APJ antagonist, CCR6 antagonist, APJ ag)
Cc1cc(N/N=C/c2ccc(O)cc2O)nc(-c2ccccc2O)n1	none (no result: APJ antagonist, APJ ag)
O=C1CC(=O)N(CCNc2ncc(C(F)(F)F)cc2Cl)C(=O)N1	none
O=C(/C=C/c1ccccc1)N1CCN(C(=O)c2ccco2)CC1	EBI2 block 63.4 | EBI2 conf inactive | EBI2 agonist inactive | bGal cs inactive
COc1cccc(C(O)c2nc(-c3cccc(F)c3)cs2)c1 (stereo not given)	none (no result: APJ antagonist, CCR6 antagonist, APJ ag)
Cc1ccc(CNC(=O)c2cc3c(s2)CN(Cc2ccccc2)C3)cc1	EBI2 block 66.0 | EBI2 conf inactive | EBI2 agonist inactive | bGal cs inactive
COc1ccc(-c2cc(-c3ccc(Br)cc3)nc3ncnn23)cc1OC	EBI2 block 60 | EBI2 conf inactive | EBI2 agonist inactive | bGal cs inactive
CC1(C(=O)Nc2ccc3[nH]ncc3c2)CCN1C(=O)CC(c1ccccc1)c1ccccc1 (stereo not given)	EBI2 block 47.6 (no result: APJ antagonist, CCR6 antagonist, APJ ag) | EBI2 conf inactive | EBI2 agonist inactive | bGal cs inactive
COc1ccccc1/C=C/C(=O)OC(C)CN1CCCCC1 (stereo not given)	none
CCCCn1nnnc1C(c1cc2ccccc2o1)N1CCN(c2ncccc2C#N)CC1 (stereo not given)	EBI2 block 48.0 (no result: APJ antagonist, CCR6 antagonist, APJ ag) | EBI2 conf inactive | EBI2 agonist inactive | bGal cs inactive
Cc1ccc(-c2cc(C#N)c(=O)n(Cc3c(Cl)cccc3Cl)c2)cc1	EBI2 block 46.8 | EBI2 conf inactive | EBI2 agonist inactive | bGal cs inactive
CCOC(=O)c1ccc(NC(=O)CCS(=O)(=O)Cc2ccccc2)cc1	none
